Measurements from ChEMBL document CHEMBL1153046, “Synthesis and antitumor activity of substituted triazolo[4,3-a]pyrimidin-6-sulfonamide with an incorporated thiazolidinone moiety” (2009).

Legend:
Type in all cases: functional
MCF7 = assay: Antiproliferative activity against human MCF7 cells assessed as cell growth at 100 uM after 48 hrs by alamar blue assay; details: MCF7, 48 h, read-out: Activity
How it was run: (§1)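 NCI three-cell-line primary screen. Cells are seeded and preincubated in microtiter plates. Compound is added at a single 10^-4 M concentration and cultures are incubated 48 h. The end-point is read with alamar blue. Results are given as percent growth relative to untreated control cells.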

NCI-H460 = assay: Antiproliferative activity against human NCI-H460 cells assessed as cell growth at 100 uM after 48 hrs by alamar blue assay; details: NCI-H460, 48 h, read-out: Activity; how it was run: as §1
SF-268 = assay: Antiproliferative activity against human SF268 cells assessed as cell growth at 100 uM after 48 hrs by alamar blue assay; details: SF-268, 48 h, read-out: Activity; how it was run: as §1

Compound	growth at 100 µM (MCF7)	growth at 100 µM (NCI-H460)	growth at 100 µM (SF-268)
COc1ccc(/C=N/c2nc3[nH]nc(C)n3c(=O)c2S(=O)(=O)NN2C(=O)C(CN3CCOCC3)SC2c2ccc(Cl)cc2)cc1 (stereo not drawn)	94%	68%	95%
COc1ccc(/C=N/c2nc3[nH]nc(C)n3c(=O)c2S(=O)(=O)NN2C(=O)C(CN3CCOCC3)SC2c2ccc(C)cc2)cc1 (stereo not drawn)	67%	63%	82%
COc1ccc(/C=N/c2nc3[nH]nc(C)n3c(=O)c2S(=O)(=O)NN2C(=O)C(CN3CCN(C)CC3)SC2c2ccc(C)cc2)cc1 (stereo not drawn)	55%	109%	102%
COc1ccc(/C=N/c2nc3[nH]nc(C)n3c(=O)c2S(=O)(=O)Nc2ccc(Cl)cc2)cc1	87%	102%	87%
COc1ccc(/C=N/c2nc3[nH]nc(C)n3c(=O)c2S(=O)(=O)NN2C(=O)C(CN3CCN(C)CC3)SC2c2ccc(Cl)cc2)cc1 (stereo not drawn)	102%	86%	106%
COc1ccc(/C=N/c2nc3[nH]nc(C)n3c(=O)c2S(=O)(=O)Nc2ccc(C)cc2)cc1	83%	89%	85%
COc1ccc(/C=N/c2nc3[nH]nc(C)n3c(=O)c2S(=O)(=O)NN2C(=O)CSC2c2ccc(Cl)cc2)cc1 (stereo not drawn)	90%	88%	84%
COc1ccc(/C=N/c2nc3[nH]nc(C)n3c(=O)c2S(=O)(=O)NN2C(=O)CSC2c2cccs2)cc1 (stereo not drawn)	89%	106%	98%
COc1ccc(/C=N/c2nc3[nH]nc(C)n3c(=O)c2S(=O)(=O)N/N=C/c2ccc(C)cc2)cc1	87%	83%	93%
COc1ccc(/C=N/NS(=O)(=O)c2c(/N=C/c3ccc(OC)cc3)nc3[nH]nc(C)n3c2=O)cc1	83%	55%	85%
COc1ccc(/C=N/c2nc3[nH]nc(C)n3c(=O)c2S(=O)(=O)NN2C(=O)CSC2c2ccc(OC)cc2)cc1 (stereo not drawn)	91%	118%	94%
COc1ccc(/C=N/c2nc3[nH]nc(C)n3c(=O)c2S(=O)(=O)N/N=C/c2cccs2)cc1	66%	13%	62%
COc1ccc(/C=N/c2nc3[nH]nc(C)n3c(=O)c2S(=O)(=O)Nc2ccc(OC)cc2)cc1	86%	82%	91%
COc1ccc(/C=N/c2nc3[nH]nc(C)n3c(=O)c2S(=O)(=O)N/N=C/c2ccc(Cl)cc2)cc1	93%	73%	101%
COc1ccc(/C=N/c2nc3[nH]nc(C)n3c(=O)c2S(=O)(=O)NN)cc1	43%	45%	55%
COc1ccc(/C=N/c2nc3[nH]nc(C)n3c(=O)c2S(=O)(=O)NN2C(=O)CSC2c2ccc(C)cc2)cc1 (stereo not drawn)	72%	67%	63%
